# HCT116 PTEN-null: growth suppression of PTEN-null HCT116, primary screen, cell-based, CellTiter-Glo; HCT116 PTEN-null viability, 60 h; active compounds read low; AID 827, 2007; 1.2% of 140,000 active; viability, % at 10 µM;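 active = viability at or below a set limit, 4 SD under the median of all tested compounds, cut at about 3.7% in these data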;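 also: PTEN knockout HCT116 line with beta catenin targeted HCT116 as companion control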
# H69AR growth 86K: proliferation blockers of H69AR lung cancer cells, primary screen, cell-based, human, 86K library; H69AR lung tumor viability, ATP luminescence, 72 h; active compounds read low; 6% of 85,000 active; viability, % at 10 µM; AID 598, 2007;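 active = viability at or below 40%; inactive = viability above 40%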;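 also: multidrug resistant small cell line overexpressing MRP-1 efflux transporter; 100% = mean luminescence of untreated control wells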
# bCat KO growth: primary screen for growth suppressors in beta-catenin knockout HCT116 cells (colon tumor, human). HCT116 beta-catenin knockout viability, CellTiter-Glo, 60 h; active compounds read low. viability, % at 10 µM. 1.5% of 140,000 active;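 active = viability at or under a set limit, the compound median less 4 SD, cut at about 6% in these data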;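 also: 0% = Hyamine 1622 control at 20 µM and 100% = untreated cell control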
# Fibroblast inh: antiproliferative effect on LL 47 fibroblasts – human, LL 47 cells, CellTiter-Glo luminescence, primary screen; viability, % at 10 µM; LL 47 human lung fibroblast viability, ATP luminescence; active compounds read low; 1.1% of 85,000 active;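 active = viability at or below 50% in the single dose screen; inactive = viability above 50%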;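 also: compound exposure lasted 72 h before the ATP readout; 100% = median luminescence of untreated cell-only wells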
#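 Signal: luminescent ATP detection, CellTiter-Glo; assay system: LL 47 human lung fibroblasts; input: 1,150 cells/well; incubation: overnight cell rest, 72 h compound treatment at 37 °C; measure: % viability versus median cells-only luminescence; medium: IMEM growth medium with 15% fetal bovine serum; dosing: compound addition at 0.1% DMSO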
# HUVEC prolif 384: inhibitors of HUVEC proliferation, primary screen, cell-based, 384-well; 1.1% of 86,000 active; viability, % at 10 µM (by protocol); CellTiter-Glo luminescence, 72 h; active compounds read low;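 active = viability at or below 30%; inactive = viability above 30%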;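 also: 100% = median luminescence of DMSO-only cell control wells on each plate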
# An asterisk follows results filed as active; nt = not tested or not shown. This excerpt belongs to a sample that is enriched for hits.
SMILES,HCT116 PTEN-null,H69AR growth 86K,bCat KO growth,Fibroblast inh,HUVEC prolif 384
COc1cc(/C=C(/C(=O)c2cccs2)c2nc3ccccc3[nH]2)ccc1O,2.0*,2.0*,3.8*,11*,38
CN(C)c1ccc(/C=N/N2C(=N)N(c3ccccc3)C(=S)C2=Nc2ccccc2)cc1,nt,16*,nt,93,68
CCCOc1ccc(-c2nc(C#N)c(NCCCn3ccnc3)o2)cc1,17,50,78,90,28*
N#CC1=C(N)NC(SCc2ccccc2)=C(C#N)C12CCCCC2,37,11*,16,60,26*
CCOC(=O)c1c(NC(=O)CSc2nc(C)cc(C)c2C#N)sc(C(C)=O)c1C,108,19*,104,59,38
COc1cccc(N(C(=O)CCl)C(C(=O)NCCc2ccccc2)c2cccs2)c1 (stereo unspecified),1.2*,nt,2.4*,nt,nt
CC(C)C(=O)N=C1SC2CS(=O)(=O)CC2N1Cc1ccccc1 (stereo unspecified),96,nt,99,nt,nt
COc1ccc2[nH]c(=O)c(CN(Cc3ccco3)C(c3nnnn3Cc3ccccc3)C(C)C)cc2c1 (stereo unspecified),3.1*,47,6,79,58
N#Cc1ccc2ccn(CC(=O)NC3CCCCC3)c2c1,90,101,82,100,102
CCOc1cc(-c2cc(-c3ccc(C)cc3)nc(N)c2C#N)ccc1O,7,6.9*,8,65,41
Cc1ccc(SC(=O)COc2ccccc2C)cc1,nt,1.7*,90,94,73
Cc1ccc(NC(=O)CSC(N)=O)cc1Cl,62,18*,74,98,59
CCOC(=O)N1CCN(c2c(F)cc3[nH]c(=S)[nH]c3c2Br)CC1,35,8.9*,35,60,78
O=C(NC(=Nc1nc2ccccc2o1)NC(=O)c1ccccc1)c1ccccc1,102,nt,91,nt,nt
COc1ccc2nc(NC(C)=O)sc2c1,93,105,88,98,108
CCC(C(=O)O/N=C(\N)c1ccccc1)c1ccccc1 (stereo unspecified),93,1.2*,85,74,75
Cn1c(-c2ccc3c(c2)OCO3)cnc1NCc1cccc(Cl)c1,70,33*,87,89,39
Cc1ccc(Cl)cc1NC(=O)c1cnn2c1NC(c1ccco1)CC2C(F)(F)F (stereo unspecified),69,78,68,99,101
CCOC(=O)c1c(NC(=O)C(C)NCc2ccco2)sc2c1CCC(C)C2 (stereo unspecified),77,nt,67,nt,nt
CC(C)OC(=O)c1ccc(NC(=O)c2ccco2)cc1,87,93,84,101,104
CCOC(=O)c1c(C)nc2c(c1-c1cc(OC)ccc1OC)C(=O)c1ccccc1-2,86,nt,92,nt,nt
Cc1ccc(-c2nc3ccccc3n3nnnc23)cc1,22,41,21,82,84
CCCC(=O)Nc1cccc(-c2nc3cc(C)c(C)cc3o2)c1,98,14*,95,111,49
COC(=O)c1cc(NS(=O)(=O)c2ccc(N3CCOCC3)c(N)c2)cc(C(=O)OC)c1,91,nt,98,nt,nt
O=C(Nc1ccc(S(=O)(=O)N2CCCCC2)cc1)c1ccccc1Cl,83,78,94,99,122
SMILES,HCT116 PTEN-null,H69AR growth 86K,bCat KO growth,Fibroblast inh,HUVEC prolif 384
Cc1nn2c(COc3ccc(NC(=O)c4ccccc4Cl)cc3)nnc2c2ccccc12,30,nt,25,nt,nt
CC(=O)Oc1ccc(-c2cccc(C(=O)NCCCO)c2)cc1,95,nt,90,nt,nt
CC(COc1ccccc1)N(CCCl)Cc1ccccc1 (stereo unspecified),98,1.7*,95,85,87
Nc1c(C(=O)NCCN2CCOCC2)c2nc3ccccc3nc2n1-c1ccc2c(c1)OCO2,81,36*,90,75,85
CCOC(=O)c1c(C)[nH]c(C(=O)OCC(=O)Nc2ccc(OC)c(Cl)c2)c1C,95,nt,90,nt,nt
Cc1c(Cl)cccc1-n1c(SCC(=O)NCc2cccs2)nnc1-c1ccncc1,94,83,98,102,103
Cc1cc(Nc2nc3ccccc3nc2Cl)n(-c2ccccc2C)n1,61,17*,58,92,109
O=C(Cc1cccs1)OCC(=O)c1ccco1,97,81,89,92,92
COc1ccc(-c2c(-c3ccc(O)cc3O)n[nH]c2C)cc1OC,32,21*,41,80,67
CC(C(=O)Nc1sc2c(c1C(=O)NCc1ccco1)CCCC2)N1C(=O)c2ccccc2C1=O (stereo unspecified),105,23*,109,100,85
Cc1nc2cc(N3CCCCC3)c(NC(=O)c3ccncc3)cc2c(=O)n1Cc1ccc(Cl)cc1,1.1*,nt,1.2*,nt,nt
CCOC(=O)c1c(C)[nH]c(C(=O)OCC(=O)Nc2cc(C)ccc2OC)c1C,13,16*,2.2*,23*,31
CCC(C)C(=O)NCCc1ccc(S(N)(=O)=O)cc1 (stereo unspecified),109,nt,99,nt,nt
CCOC(=O)C(C)Sc1nc(-c2cccs2)ccc1C#N (stereo unspecified),20,4.0*,18,77,53
CCOc1cc(N2CCOCC2)c(OCC)cc1NS(=O)(=O)c1ccc(Cl)s1,11,20*,11,nt,58
O=C(CCNC(=O)Cn1ccc2ccccc2c1=O)NCCc1ccccc1Cl,88,nt,95,nt,nt
O=C(/C=C/c1ccccc1)/C=C/c1ccccc1,0.7*,nt,0.8*,nt,nt
Cc1ccc(N=C2NC(=O)/C(=C/c3cn(C)c4ccccc34)S2)cc1C,52,nt,55,nt,nt
Cc1ccccc1NC(=O)CSc1nc(N)c(C#N)c(-c2cccs2)c1C#N,88,27*,79,55,59
CSc1cccc(NC(=O)Nc2ccc(Cl)cc2)c1,63,86,62,94,97
CCN(CCNC(=O)C1CCN(S(C)(=O)=O)CC1)c1ccccc1,88,96,79,98,96
COc1ccc(-c2cc(C(=O)Nc3cc(C)nn3-c3ccccc3)no2)cc1,74,64,90,88,81
O=C(NN1C(=O)C2C3CCC(O3)C2C1=O)c1ccco1 (stereo unspecified),102,nt,106,nt,nt
CCCN1C(=O)C(O)(CC(=O)c2cccc(OC)c2)c2ccccc21 (stereo unspecified),9,28*,12,92,85
COc1ccc(C)cc1NC(=O)CC(O)(C(F)(F)F)C(F)(F)F,90,74,96,97,87
COc1ccc(-c2nnc(NC(=O)c3cc(Cl)ccc3Cl)o2)cc1,22,30*,29,76,50
COC(=O)c1ccc(C(=O)OC)c(-n2c(=O)c3ccccc3c3ccccc3c2=O)c1,101,nt,95,nt,nt
CC(=O)NC1=C(NC2CCS(=O)(=O)C2)C(=O)c2ccccc2C1=O (stereo unspecified),47,nt,45,nt,nt
CC(C)c1ccc2c(c1)C1(NN=C(c3ccccc3)S1)C(=O)N2 (stereo unspecified),9,18*,4.5*,43*,3.4*
COC(=O)c1c(NC(=O)CC2SC(N)=NC2=O)sc2c1CCC(C(C)(C)C)C2 (stereo unspecified),56,nt,58,nt,nt

# From PubChem
